Series [1] deals with MDA-MB-231. The series is described as follows: Induction of cell cycle arrest in human MDA-MB-231 cells assessed as accumulation at G2/M phase at 2 uM incubated for 24 hrs by PI staining based flow cytometry analysis (reference value: 4.35 to 19.56 %). The format is functional. Background: A flow cytometer gives signals particle by particle.
The test system of series [2] is MDA-MB-231. The series is described as follows: Induction of cell cycle arrest in human MDA-MB-231 cells assessed as accumulation at G2/M phase at 6 uM incubated for 24 hrs by PI staining based flow cytometry analysis (reference value: 4.35 to 19.56 %). Format: functional.
The test system of series [3] is MDA-MB-231. The series is described as follows: Induction of apoptosis in human MDA-MB-231 cells assessed as early apoptotic cells at 6 uM incubated for 24 hrs by annexin-V-FITC and PI staining based flow cytometry analysis (reference value: 0.28 to 4.68 %). The format is functional. The method, boiled down: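 MDA-MB-231 cells (1 × 10^6) grown 24 h in six-well plates, then treated for 24 h. Cells trypsinized, PBS-washed and stained with Annexin V-FITC/PI in binding buffer for 10 min in the dark at room temperature. Early/late apoptotic fractions quantified by flow cytometry.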

The subject of series [4] is MDA-MB-231. The series is described as follows: Induction of apoptosis in human MDA-MB-231 cells assessed as viable cells at 4 uM incubated for 24 hrs by annexin-V-FITC and PI staining based flow cytometry analysis (reference value: 95.27 to 97.16 %). The note with it: read-out: Activity. Format: functional.
Series [5] can be described thus: Toxicity in BALB/c mouse xenografted with mouse 4T1 cells assessed as survival rate at 10 to 20 mg/kg, po administered for 21 days and measured on day 21. Format: organism-based. Particulars: in vivo, 504 h, dose 10-20 mg/kg, time 21 day. Summed up:
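Orthotopic syngeneic model: 4T1 cells (7 × 10^5) injected into mammary fat pad of six-week-old female Balb/c mice. Once tumours were measurable at one week, mice were randomized into ten groups. Compound was dissolved in ethanol, diluted in PBS, and given by oral gavage at 10 or 20 mg/kg daily for 21 days; vehicle controls. Body weight and tumour size were measured twice weekly.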

Series [6] has as its system MDA-MB-231. The series is described as follows: Induction of apoptosis in human MDA-MB-231 cells assessed as viable cells at 6 uM incubated for 24 hrs by annexin-V-FITC and PI staining based flow cytometry analysis (reference value: 95.27 to 97.16 %). Format: functional. Particulars: read-out: Activity.
The nature of series [7]: Acute toxicity in Swiss albino mouse assessed as hemoglobin level at 5 mg/kg, po administered once and observed for 7 days (reference value: 17.35 +/- 0.3 gm/dl). Format: organism-based. Particulars: in vivo, 168 h, time 7 day.
The subject of series [8] is MDA-MB-231. The series is described as follows: Induction of mitochondrial membrane depolarization in human MDA-MB-231 cells at 2 to 6 uM incubated for 24 hrs by JC-1 staining based flow cytometry analysis. The format is functional, cell-based. Particulars: dose 2-6 µM. Summed up: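 Mitochondrial potential measured in MDA-MB-231 cells (1 × 10^6) seeded in six-well plates for 24 h and treated 24 h. Trypsinized cells PBS-washed and stained with 5 µg/ml JC-1 for 30 min in dark at room temperature. Resuspended in PBS and read by flow cytometry as red aggregate versus monomer fluorescence.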

A short description of series [9]: Acute toxicity in Swiss albino mouse assessed as cholesterol level at 300 mg/kg, po administered once and observed for 7 days (reference value: 122.05 +/- 8.12 mg/dl). The format is organism-based. The note with it: in vivo, 168 h, time 7 day.
Series [10] concerns MDA-MB-231. The series is described as follows: Induction of apoptosis in human MDA-MB-231 cells assessed as late apoptotic cells at 6 uM incubated for 24 hrs by annexin-V-FITC and PI staining based flow cytometry analysis (reference value: 0.28 to 0.84 %). The format is functional.
In series [11] the test system is MDA-MB-231. The series is described as follows: Induction of cell cycle arrest in human MDA-MB-231 cells assessed as accumulation at S phase at 2 uM incubated for 24 hrs by PI staining based flow cytometry analysis (reference value: 40.37 to 57.89 %). The format is functional.
A short description of series [12]: Acute toxicity in Swiss albino mouse assessed as cholesterol level at 5 mg/kg, po administered once and observed for 7 days (reference value: 122.05 +/- 8.12 mg/dl). Format: organism-based. The note with it: in vivo, 168 h, time 7 day.
Series [13] can be described thus: Acute toxicity in Swiss albino mouse assessed as effect on response of organism at 5 to 300 mg/kg, po administered once and observed for 7 days. The format is organism-based. Particulars: in vivo, 168 h, dose 5-300 mg/kg, time 7 day. Summed up: (§1)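 Acute oral toxicity per OECD guideline 423; mice 20–25 g, 3 male + 3 female per group, acclimatized 7 days at 22 ± 5 °C, 12 h light/dark. Compound dissolved in minimal DMSO, diluted in 0.7% CMC, single oral dose of 5, 50 or 300 mg/kg; controls given vehicle only. Clinical signs checked hourly on dosing day, then daily. Samples and body weights taken on day 7.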

The subject of series [14] is MDA-MB-231. The series is described as follows: Induction of cell cycle arrest in human MDA-MB-231 cells assessed as accumulation at G0/G1 phase at 2 uM incubated for 24 hrs by PI staining based flow cytometry analysis (reference value: 23.74 to 46.27 %). The format is functional.
Series [15] relates to PC-3. The series is described as follows: Cytotoxicity against human PC-3 cells assessed as reduction in cell viability incubated for 24 hrs by MTT assay. The format is functional, cell-based. Particulars: PC-3, 24 h. The method, boiled down:
(§2)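 MTT viability: cells seeded at 1 × 10^4/well, grown 24 h, then exposed to a concentration range of compound for 24 h. MTT (5 mg/mL stock) added for 3 h, formazan dissolved in DMSO, absorbance read at 540 nm.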

Series [16] concerns HEK293. The series is described as follows: Cytotoxicity against human HEK293 cells assessed as reduction in cell viability incubated for 24 hrs by MTT assay. Particulars: HEK293, 24 h. The format is cell-based. The method, boiled down: as §2
The nature of series [17]: Acute toxicity in Swiss albino mouse assessed as absolute lungs weight at 5 to 300 mg/kg, po administered once and observed for 7 days. The format is organism-based. The note with it: in vivo, 168 h, dose 5-300 mg/kg, time 7 day. The method, boiled down: as §1
Series [18] has as its target Tubulin (Homo sapiens) (UniProt P68371+Q9H4B7+P0DPH7+P68366+Q13509+Q71U36+P04350+Q3ZCM7+P07437+P68363+Q9BQE3+Q6PEY2+Q13885+Q9BVA1+Q9BUF5). The series is described as follows: Induction of tubulin polymerization (unknown origin) at 10 uM incubated for 1 hr by spectrometric analysis. The format is protein-complex assay.
The subject of series [19] is MDA-MB-231. The series is described as follows: Induction of cell cycle arrest in human MDA-MB-231 cells assessed as accumulation at S phase at 6 uM incubated for 24 hrs by PI staining based flow cytometry analysis (reference value: 40.37 to 57.89 %). Format: functional.
In series [20] the test system is MDA-MB-231. The series is described as follows: Cytotoxicity against human MDA-MB-231 cells assessed as reduction in cell viability incubated for 24 hrs by MTT assay. The format is functional, cell-based. Particulars: MDA-MB-231, 24 h. The method, boiled down: as §2
On the technique in general: Tetrazolium assays rely on reduction of a dye to a coloured formazan, in cell work by metabolically active cells.

Series [21] relates to MDA-MB-231. The series is described as follows: Induction of cell cycle arrest in human MDA-MB-231 cells assessed as accumulation at G2/M phase at 4 uM incubated for 24 hrs by PI staining based flow cytometry analysis (reference value: 4.35 to 19.56 %). Format: functional.
Series [22] deals with MDA-MB-231. The series is described as follows: Induction of cell cycle arrest in human MDA-MB-231 cells assessed as accumulation at G0/G1 phase at 6 uM incubated for 24 hrs by PI staining based flow cytometry analysis (reference value: 23.74 to 46.27 %). The format is functional.
Series [23] relates to 4T1. The series is described as follows: Antitumor activity against mouse 4T1 cells […] in BALB/c mouse assessed as reduction in tumor growth at 10 to 20 mg/kg, po administered for 21 days and measured on day 21 relative to control. The format is functional, organism-based. Particulars: dose 10-20 mg/kg, time 21.0 day. Summed up: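 Orthotopic syngeneic model: 4T1 cells (7 × 10^5) injected into the mammary fat pad of six-week-old female Balb/c mice; randomized once tumors were measurable (1 week). Compounds in ethanol diluted in PBS, 10 or 20 mg/kg oral gavage daily for 21 days; vehicle controls. Tumor size measured twice weekly; volume = (LW²) × 0.5.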

pIC50: −log10 of the molar value. Active and inactive are the calls of the source. The calls are words filed in the database; no cut-off is given here.

As a reminder, the pIC50 is the IC50 on a negative log10 scale, so that one unit is a factor of ten. With `COc1ccc2c(c1)c(Cc1ccc(OCCN(C)C)cc1)c(-c1cc(OC)c(OC)c(OC)c1)n2Cc1ccc(OCCN(C)C)cc1`, the Activity in [1] is 0.79%; in series [2] it was 0%; in series [3], 39.6%; in [5], “Non-Toxic”; in series [7], 16.59 g/dL; in series [9] it was 132.33 mg/dL. The Activity is 15.1% in [10]; 38.78% in series [11]; 112.13 mg/dL in series [12]; “Non-Toxic” in series [13]; 60.43% in [14]; “Non-Toxic” in [17]. Also, the results for the Activity in [19], in series [21] and in series [22] were 35.63%, 0.22% and 64.37%, respectively. The viability at 4 µM in series [4] amounted to 58.3%. The viability at 6 µM in series [6] is 36.2%. The outcome in series [8], in series [18] and in series [23] was Active. In addition, the pIC50 in series [15] was 5.24; in series [16] it was 4.61; in series [20], 5.42.
As to `COc1ccc2c(c1)c(Cc1ccc(OCCN3CCCCC3)cc1)c(-c1cc(OC)c(OC)c(OC)c1)n2Cc1ccc(OCCN2CCCCC2)cc1`, the Activity in [1] is reported as 12.45%; in series [2], 8.91%; in series [3], 17.19%; in series [5], “Non-Toxic”; in [10], 37.67%; in series [11], 34.3%. In addition, the Activity in [14] was found to be 53.25%; in series [19], 29.41%; in [21], 15.43%; in series [22] it was 59.19%. Further, the viability at 4 µM in [4] amounted to 56%. The viability at 6 µM in series [6] turned out to be 44.6%. For the same compound, the outcome in [8], in series [18] and in [23] was Active. Further, the pIC50 in [15] was 5.15; in series [16] it was 4.52; in [20] it was 5.62.
Take `CCN(CC)CCOc1ccc(Cc2c(-c3cc(OC)c(OC)c(OC)c3)n(Cc3ccc(OCCN(CC)CC)cc3)c3ccc(OC)cc23)cc1`: the Activity in [1] is 10.07%; in series [2] it was 5.84%; in series [3], 14.01%; in series [5] it was “Non-Toxic”; in series [10], 14.25%; in series [11] it was 38.21%. The Activity in series [14] is recorded as 51.72%; in [19] it was 36.56%; in series [21], 8.09%; in series [22], 57.6%. Also, in [4], the viability at 4 µM is 77.9%. Moreover, the viability at 6 µM in series [6] was determined as 69.7%. For the same compound, the result in [8], in series [18] and in series [23] was Active. In addition, the pIC50 is 5.08 in series [15], 4.60 in series [16] and 5.63 in series [20].
In the case of `COc1ccc2c(c1)c(Cc1ccc(OC(C)CN(C)C)cc1)c(-c1cc(OC)c(OC)c(OC)c1)n2Cc1ccc(OC(C)CN(C)C)cc1` (configuration not stated), the Activity in series [1] is 12.85%; in series [2], 8.37%; in series [3], 20.52%; in series [5], “Non-Toxic”; in series [7], 15.83 g/dL; in [9] it was 108.72 mg/dL. For the same compound, the Activity is 26.15% in series [10]; 40.83% in series [11]; 117.25 mg/dL in series [12]; “Non-Toxic” in [13]; 46.32% in series [14]; “Non-Toxic” in series [17]. For the same compound, the Activity in series [19] is 42.27%; in series [21], 9.55%; in series [22], 49.36%. Moreover, the viability at 4 µM in series [4] turned out to be 53.2%. In addition, the viability at 6 µM in series [6] was determined as 45.8%. For the same compound, the outcome in [8], in series [18] and in series [23] was Active. The pIC50 in series [15] is 5.17; in series [16] it was 4.66; in [20] it was 5.41.

(Values after ChEMBL document CHEMBL4811308, “Design, synthesis and broad spectrum antibreast cancer activity of diarylindoles via induction of apoptosis in aggressive breast cancer cells” (Bioorg Med Chem, 2021).)
